The record followed here is ChEMBL document CHEMBL4819017 (Eur J Med Chem, 2021).

As a reminder, the IC50 is the concentration needed to halve the response being measured. Usually EC50 stands for the midpoint of the concentration-response curve. A word on the AUC(0-inf): it is total exposure, with the tail of the curve extrapolated. High values mean high exposure, low ones low exposure. One may read the half-life as how long it takes for the measured level to halve. A lower half-life goes with fast loss. The term bioavailability denotes dose-corrected exposure relative to a reference, in per cent. Low values mean poor availability, high ones good availability. Broadly, the Ki is the dissociation constant of the complex between target and ligand, obtained from inhibition or displacement. A word on the GI50: it is the concentration giving 50% growth inhibition. Read a low GI50 as greater sensitivity of the cells.

Series [1] has as its target Serine/threonine-protein kinase mTOR (Homo sapiens, UniProt P42345). Briefly: Inhibition of recombinant human GST tagged mTOR (1360 to 2549 residues) expressed in baculovirus expression system measured by LanthaScreen assay. Put shortly:
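mTOR inhibition measured by LanthaScreen assay; IC50 values average two independent experiments.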
For orientation: Time-resolved FRET reads energy transfer from a long-lived donor to a nearby acceptor.

The nature of series [2]: Inhibition of PI3K/mTOR in human U2OS cells assessed as inhibition of AKT1 phosphorylation at Ser473 residue by C-ELISA. In kind it is cell-based. An outline of the steps: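 U2OS osteosarcoma cells grown in 0.1% FBS and serum-stimulated. Endogenous phospho-AKT1 Ser473 quantified by cell-based ELISA with chemiluminescent substrate. Signal plotted against inhibitor concentration and fitted to a sigmoid dose-response curve.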
Background: ELISA stands for enzyme-linked immunosorbent assay.

Series [3] in a line: AUC (infinity) in BALB/c mouse at 5 mg/kg, iv measured for 8 hrs. It counts as ADME, organism-based. Further details: route intravenous, dose 5 mg/kg, time 8 hrs. The conditions noted are these: in vivo. An outline of the steps:
(§1)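 BALB/c mice dosed I.V. or P.O. at the stated dose; plasma levels followed for 8 h. Parameters from noncompartmental analysis: AUC (h.ng/ml), T1/2 (h), Cl (L/h/Kg), Vd (L/Kg), Cmax (ng/ml), Tmax (h).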

Series [4] can be described thus: Metabolic stability in human liver microsomes assessed as parent compound remaining in presence of NADPH regenerating system at 0.5 uM measured after 15 mins by LC-MS/MS analysis. As to conditions: read-out: Stabilty. It counts as ADME, Microsome. An outline of the steps: (§2)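 Human, mouse or rat liver microsomes at 0.5 mg/ml protein with compound at 0.5 µM and NADPH-regenerating system, 37 °C with shaking. Control wells contain 0.1 M potassium phosphate instead of the regenerating system. Reaction stopped with acetonitrile/0.1% formic acid, centrifuged, supernatant analyzed by LC-MS/MS. Result is percent parent compound remaining.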
On the technique in general: Liver microsomes are vesicles of endoplasmic reticulum, rich in cytochrome P450 enzymes.

Series [5] is described as follows: Metabolic stability in mouse liver microsomes assessed as parent compound remaining in presence of NADPH regenerating system at 0.5 uM measured after 15 mins by LC-MS/MS analysis. It counts as ADME, Microsome. The conditions noted are these: read-out: Stabilty. Put shortly:
as §2

Series [6] has as its target Cytochrome P450 2C9 (Homo sapiens, UniProt P11712). The series can be described thus: Inhibition of CYP2C9 (unknown origin) using Luciferin-H as substrate at 10 uM preincubated with enzyme and substrate for 5 mins followed by addition of NADPH regeneration system and measured after 60 mins by luminescence method. It counts as ADME. Put shortly:
(§3)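 P450-Glo luminescence assays with these substrates: Luciferin-ME (CYP1A2), Luciferin-PPXE (CYP3A4), Luciferin-H (CYP2C9), LuciferinH-EG (CYP2C19), Luciferin-ME-EG (CYP2D6). Compounds run in 1/3 serial dilutions from 10 µM in 0.5% DMSO with enzyme and substrate. After 5 min preincubation, NADPH regeneration reagent added; 60 min at 37 °C, then detection reagent for 30 min. Background subtracted.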

Series [7] concerns the target Cytochrome P450 2C19 (Homo sapiens, UniProt P33261). Briefly: Inhibition of CYP2C19 (unknown origin) using LuciferinH-EG as substrate at 10 uM preincubated with enzyme and substrate for 5 mins followed by addition of NADPH regeneration system and measured after 60 mins by luminescence method. In kind it is ADME. An outline of the steps:
as §3

A short description of series [8]: Half life in BALB/c mouse at 10 mg/kg, po measured for 8 hrs. In kind it is ADME, organism-based. As to conditions: in vivo. An outline of the steps: as §1
Series [9] can be described thus: AUC(infinity) in BALB/c mouse at 10 mg/kg, po measured for 8 hrs. It counts as ADME, organism-based. Also noted: route oral, time 8 hrs, dose 10 mg/kg. As to conditions: in vivo. Put shortly: as §1
Series [10] can be described thus: Oral bioavailability in BALB/c mouse at 10 mg/kg measured for 8 hrs. It counts as ADME, organism-based. The conditions noted are these: in vivo. An outline of the steps:
as §1

Series [11] deals with PI3-kinase p110-alpha/p85-alpha (Homo sapiens, UniProt P42336). Briefly: Inhibition of human p110alpha/p85alpha using PIP2 as substrate in presence of ATP measured by HTRF assay. In kind it is protein-complex assay.
Series [12] addresses Phosphatidylinositol 4,5-bisphosphate 3-kinase catalytic subunit gamma isoform (Homo sapiens, UniProt P48736). The series can be described thus: Inhibition of human p110gamma using PIP2 as substrate in presence of ATP measured by HTRF assay. An outline of the steps:
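HTRF PI3-kinase assay with PIP2 at 10 µM. Enzyme and ATP levels (ATP at 50× KM): p110α/p85α 100 pM with 200 µM ATP; p110δ/p85α 100 pM with 200 µM ATP; p110β/p85α 500 pM with 250 µM ATP; p110γ 4 nM with 100 µM ATP. Activity normalized to no-compound control, variable-slope sigmoidal fit. Two independent experiments in duplicate.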

For series [13], the species on record is Homo sapiens. The series can be described thus: Selectivity ratio of Ki for human p110gamma to Ki for human p110alpha/p85alpha using PIP2 as substrate in presence of ATP. An outline of the steps:
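Ki from a PI3-kinase HTRF assay run per manufacturer. Enzyme levels: p110α/p85α and p110δ/p85α 100 pM, p110β/p85α 500 pM, p110γ 4 nM. ATP at 50× KM: 200 μM (α, δ), 250 μM (β), 100 μM (γ). PIP2 10 μM. Activity normalized to no-compound control. Ratio is the isoform Ki over the α Ki.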

Series [14] in a line: Inhibition of PI3K/mTOR in human MCF7 cells assessed as reduction of AKT phosphorylation at Ser473 residue measured after 3 hrs by western blot assay. In kind it is cell-based. The conditions noted are these: MCF7, 3 h. Put shortly: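 MCF7 cells treated for 3 h across a dose range, washed and lysed with phosphatase and protease inhibitors. Lysates run on 10% SDS-PAGE and blotted, antibodies incubated overnight at 4 °C.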

The test system of series [15] is HCT-116. Briefly: Growth inhibition of human HCT-116 cells harboring mutated p110alpha measured after 72 hrs by Cell titre Glo-luminiscence cell viability assay. It counts as functional. An outline of the steps: (§4)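 Cells harvested just before confluency and seeded at 4,000 cells/well, then left 24 h before dosing. Serial dilutions from 10 mM DMSO stocks, final DMSO ≤0.5%, each concentration in duplicate.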

For series [16], the system named is SK-OV-3. The series can be described thus: Growth inhibition of human SK-OV-3 cells harboring mutated p110alpha measured after 72 hrs by Cell titre Glo-luminiscence cell viability assay. It counts as functional. An outline of the steps: as §4
The target in series [17] is Voltage-gated inwardly rectifying potassium channel KCNH2 (Homo sapiens, UniProt Q12809). The series can be described thus: Inhibition of human ERG by fluorescence polarization assay. Put shortly: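 Predictor h-ERG membrane preparations (sonicated) incubated with test compound dilutions and fluorescent tracer (working 4X tracer at 4 nM) at room temperature for ≥1 h. Read-out by fluorescence polarization, ex 530/25, em 590/35.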

SMILES strings stand for the structures.

Sequence of Cytochrome P450 2C9 (P11712 whole entry): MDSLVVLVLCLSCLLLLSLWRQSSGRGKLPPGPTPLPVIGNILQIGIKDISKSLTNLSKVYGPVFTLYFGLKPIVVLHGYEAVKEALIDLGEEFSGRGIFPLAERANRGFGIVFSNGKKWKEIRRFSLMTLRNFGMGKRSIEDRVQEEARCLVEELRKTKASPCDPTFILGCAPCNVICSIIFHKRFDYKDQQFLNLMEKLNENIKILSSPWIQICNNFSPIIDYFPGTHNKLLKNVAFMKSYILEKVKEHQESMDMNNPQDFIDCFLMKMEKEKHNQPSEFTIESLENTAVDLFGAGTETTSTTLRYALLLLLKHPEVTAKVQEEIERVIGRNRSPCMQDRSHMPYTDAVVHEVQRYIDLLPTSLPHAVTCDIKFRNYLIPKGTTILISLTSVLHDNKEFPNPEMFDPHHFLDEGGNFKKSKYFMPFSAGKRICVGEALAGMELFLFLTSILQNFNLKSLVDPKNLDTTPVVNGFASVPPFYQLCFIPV
Sequence of Cytochrome P450 2C19 (P33261 whole entry): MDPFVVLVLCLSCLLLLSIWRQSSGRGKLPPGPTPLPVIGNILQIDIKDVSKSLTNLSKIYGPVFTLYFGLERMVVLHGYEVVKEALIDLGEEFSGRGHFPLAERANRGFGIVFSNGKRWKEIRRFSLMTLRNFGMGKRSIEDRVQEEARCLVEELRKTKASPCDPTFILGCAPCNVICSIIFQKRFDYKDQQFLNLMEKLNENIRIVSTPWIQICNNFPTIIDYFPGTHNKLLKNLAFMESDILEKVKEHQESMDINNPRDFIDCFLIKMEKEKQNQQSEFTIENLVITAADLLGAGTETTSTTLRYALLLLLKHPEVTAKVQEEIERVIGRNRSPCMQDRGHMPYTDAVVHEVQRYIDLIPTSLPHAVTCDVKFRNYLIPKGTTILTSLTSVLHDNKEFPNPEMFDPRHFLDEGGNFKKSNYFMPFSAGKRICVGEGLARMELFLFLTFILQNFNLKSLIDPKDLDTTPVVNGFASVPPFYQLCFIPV
Sequence of Voltage-gated inwardly rectifying potassium channel KCNH2 (Q12809 whole entry): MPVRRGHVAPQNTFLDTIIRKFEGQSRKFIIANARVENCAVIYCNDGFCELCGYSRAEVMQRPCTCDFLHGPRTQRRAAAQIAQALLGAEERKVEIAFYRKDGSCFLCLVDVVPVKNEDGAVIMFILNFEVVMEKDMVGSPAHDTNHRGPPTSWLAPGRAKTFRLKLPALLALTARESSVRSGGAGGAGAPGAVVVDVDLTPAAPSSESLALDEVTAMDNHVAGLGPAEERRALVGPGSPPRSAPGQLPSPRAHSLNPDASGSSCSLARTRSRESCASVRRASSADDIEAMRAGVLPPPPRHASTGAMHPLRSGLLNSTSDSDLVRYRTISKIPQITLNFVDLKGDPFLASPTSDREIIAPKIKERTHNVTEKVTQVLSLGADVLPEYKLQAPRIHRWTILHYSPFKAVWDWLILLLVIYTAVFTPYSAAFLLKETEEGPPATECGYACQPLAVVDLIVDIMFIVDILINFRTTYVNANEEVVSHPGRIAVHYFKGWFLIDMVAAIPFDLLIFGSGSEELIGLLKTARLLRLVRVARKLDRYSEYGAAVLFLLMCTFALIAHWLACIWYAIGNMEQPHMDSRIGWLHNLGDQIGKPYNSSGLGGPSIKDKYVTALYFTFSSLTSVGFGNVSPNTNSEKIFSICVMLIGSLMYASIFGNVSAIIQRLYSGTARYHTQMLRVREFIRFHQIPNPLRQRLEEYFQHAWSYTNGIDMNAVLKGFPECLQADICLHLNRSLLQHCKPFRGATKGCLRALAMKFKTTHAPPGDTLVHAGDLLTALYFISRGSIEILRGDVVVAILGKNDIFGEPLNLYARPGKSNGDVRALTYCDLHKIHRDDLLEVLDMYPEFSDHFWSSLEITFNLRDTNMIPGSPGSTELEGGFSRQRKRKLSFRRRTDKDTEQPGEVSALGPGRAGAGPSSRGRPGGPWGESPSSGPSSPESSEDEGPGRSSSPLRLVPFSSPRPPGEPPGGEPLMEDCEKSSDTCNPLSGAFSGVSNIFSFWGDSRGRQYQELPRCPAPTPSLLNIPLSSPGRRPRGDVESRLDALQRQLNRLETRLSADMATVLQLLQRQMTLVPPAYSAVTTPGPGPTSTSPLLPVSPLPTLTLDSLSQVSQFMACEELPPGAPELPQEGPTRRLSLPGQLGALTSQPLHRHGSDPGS
Sequence of Phosphatidylinositol 4,5-bisphosphate 3-kinase catalytic subunit gamma isoform (P48736 whole entry, canonical isoform): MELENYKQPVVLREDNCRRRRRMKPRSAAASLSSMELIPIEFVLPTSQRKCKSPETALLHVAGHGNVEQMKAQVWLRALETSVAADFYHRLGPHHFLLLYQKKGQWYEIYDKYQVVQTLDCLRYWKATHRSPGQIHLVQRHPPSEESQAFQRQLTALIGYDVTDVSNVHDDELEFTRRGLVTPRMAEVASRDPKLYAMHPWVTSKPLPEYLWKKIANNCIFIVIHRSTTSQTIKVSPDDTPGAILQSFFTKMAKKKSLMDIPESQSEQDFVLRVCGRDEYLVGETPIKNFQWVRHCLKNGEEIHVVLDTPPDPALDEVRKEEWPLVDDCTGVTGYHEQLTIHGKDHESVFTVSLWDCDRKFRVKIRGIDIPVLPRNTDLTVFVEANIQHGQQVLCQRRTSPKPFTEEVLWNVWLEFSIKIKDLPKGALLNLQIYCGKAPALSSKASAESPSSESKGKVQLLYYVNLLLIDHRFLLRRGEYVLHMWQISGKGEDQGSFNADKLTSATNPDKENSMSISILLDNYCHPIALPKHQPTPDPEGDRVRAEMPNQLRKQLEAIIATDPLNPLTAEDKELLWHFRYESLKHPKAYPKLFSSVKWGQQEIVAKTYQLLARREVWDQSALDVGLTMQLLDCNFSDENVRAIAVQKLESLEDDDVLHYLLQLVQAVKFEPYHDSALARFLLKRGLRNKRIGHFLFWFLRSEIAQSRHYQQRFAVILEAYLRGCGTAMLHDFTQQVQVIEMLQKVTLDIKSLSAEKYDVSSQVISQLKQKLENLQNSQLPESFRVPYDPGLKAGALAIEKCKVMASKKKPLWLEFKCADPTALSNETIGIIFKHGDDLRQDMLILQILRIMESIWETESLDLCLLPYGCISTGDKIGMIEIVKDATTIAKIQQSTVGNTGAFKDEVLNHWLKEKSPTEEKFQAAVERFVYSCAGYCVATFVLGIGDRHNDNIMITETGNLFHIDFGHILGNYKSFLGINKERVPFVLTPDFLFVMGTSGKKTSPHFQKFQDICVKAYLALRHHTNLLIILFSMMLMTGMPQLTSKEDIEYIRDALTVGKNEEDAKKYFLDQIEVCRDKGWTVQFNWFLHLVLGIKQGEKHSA
Sequence of PI3-kinase p110-alpha/p85-alpha (P27986 whole entry, canonical isoform): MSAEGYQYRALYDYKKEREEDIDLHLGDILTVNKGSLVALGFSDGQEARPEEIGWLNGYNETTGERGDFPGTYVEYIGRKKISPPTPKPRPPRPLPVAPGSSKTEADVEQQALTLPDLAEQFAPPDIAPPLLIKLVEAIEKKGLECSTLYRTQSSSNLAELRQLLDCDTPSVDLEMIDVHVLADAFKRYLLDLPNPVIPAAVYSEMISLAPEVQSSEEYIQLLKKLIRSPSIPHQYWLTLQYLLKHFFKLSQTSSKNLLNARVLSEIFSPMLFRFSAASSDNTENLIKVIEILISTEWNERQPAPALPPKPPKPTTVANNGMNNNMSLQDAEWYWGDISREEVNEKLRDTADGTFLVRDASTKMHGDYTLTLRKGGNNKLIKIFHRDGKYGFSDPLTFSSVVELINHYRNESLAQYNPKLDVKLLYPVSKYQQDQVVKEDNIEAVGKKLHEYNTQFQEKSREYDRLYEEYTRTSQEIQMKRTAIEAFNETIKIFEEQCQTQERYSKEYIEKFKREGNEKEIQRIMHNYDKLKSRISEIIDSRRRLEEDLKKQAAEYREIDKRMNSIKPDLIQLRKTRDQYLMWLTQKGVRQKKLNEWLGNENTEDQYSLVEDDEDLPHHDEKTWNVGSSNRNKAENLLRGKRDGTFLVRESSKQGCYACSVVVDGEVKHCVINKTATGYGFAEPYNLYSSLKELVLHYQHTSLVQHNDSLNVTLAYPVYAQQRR
Sequence of PI3-kinase p110-alpha/p85-alpha (P42336 whole entry, canonical isoform): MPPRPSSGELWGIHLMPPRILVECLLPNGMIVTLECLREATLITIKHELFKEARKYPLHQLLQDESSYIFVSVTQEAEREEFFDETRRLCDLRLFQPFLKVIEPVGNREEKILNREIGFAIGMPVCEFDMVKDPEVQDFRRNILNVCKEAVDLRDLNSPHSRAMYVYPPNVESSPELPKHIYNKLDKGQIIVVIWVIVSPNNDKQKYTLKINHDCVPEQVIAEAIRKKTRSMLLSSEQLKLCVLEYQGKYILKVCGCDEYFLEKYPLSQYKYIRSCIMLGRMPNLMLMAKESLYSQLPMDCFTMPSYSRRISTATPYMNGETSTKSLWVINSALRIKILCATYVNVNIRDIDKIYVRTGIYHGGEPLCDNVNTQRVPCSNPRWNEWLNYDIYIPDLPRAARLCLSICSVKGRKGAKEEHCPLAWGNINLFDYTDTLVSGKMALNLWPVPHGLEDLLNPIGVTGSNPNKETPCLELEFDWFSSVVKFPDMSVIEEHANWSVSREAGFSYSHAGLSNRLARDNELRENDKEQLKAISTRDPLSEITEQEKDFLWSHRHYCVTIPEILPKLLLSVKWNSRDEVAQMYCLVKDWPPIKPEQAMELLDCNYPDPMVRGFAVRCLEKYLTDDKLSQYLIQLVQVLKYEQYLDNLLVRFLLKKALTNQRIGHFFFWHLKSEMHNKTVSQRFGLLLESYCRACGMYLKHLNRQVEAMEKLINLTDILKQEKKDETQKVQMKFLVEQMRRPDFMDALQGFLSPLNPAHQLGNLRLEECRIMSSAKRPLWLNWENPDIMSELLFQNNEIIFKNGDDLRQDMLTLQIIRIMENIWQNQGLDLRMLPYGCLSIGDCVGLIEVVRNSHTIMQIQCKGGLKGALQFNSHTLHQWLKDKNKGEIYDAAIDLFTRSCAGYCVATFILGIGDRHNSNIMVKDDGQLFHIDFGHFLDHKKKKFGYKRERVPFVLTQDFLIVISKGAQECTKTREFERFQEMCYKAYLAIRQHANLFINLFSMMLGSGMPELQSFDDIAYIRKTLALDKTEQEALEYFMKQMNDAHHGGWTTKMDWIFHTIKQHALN

Turning to `COc1ncc2cc1NS(=O)(=O)c1cccc(c1)C(=O)NCc1cncc(c1)-c1cnc3ccc-2cn13`, the IC50 in series [1] was 3.3 nM; in [6] it was greater than 30000 nM; in series [7], greater than 30000 nM; in [17], greater than 30000 nM. The EC50 in series [2] was 0.17 nM; in series [14] it was 0.46 nM. Moreover, the AUC(0-inf) in [3] stood at 2640 ng·h/mL; in [9] it was 4480 ng·h/mL. In addition, the values for the remaining at 0.25 h, 0.5 µM in series [4] and in [5] were 100% and 97%, respectively. This compound also gave a half-life in series [8] of 5.22 h. The compound further showed a bioavailability in series [10] of 84.6%. In addition, the figures for the Ki in series [11] and in [12] were 0.16 nM and 0.98 nM, respectively. Moreover, the Selectivity ratio in series [13] was 6.3. Moreover, the GI50 came out at 22.8 nM in series [15] and 18.9 nM in [16].
